Where only a bound is given, the exact number is not on record here.

Monoamine transporters; serotonin & dopamine (Homo sapiens), sequence (P31645 whole entry, looked up): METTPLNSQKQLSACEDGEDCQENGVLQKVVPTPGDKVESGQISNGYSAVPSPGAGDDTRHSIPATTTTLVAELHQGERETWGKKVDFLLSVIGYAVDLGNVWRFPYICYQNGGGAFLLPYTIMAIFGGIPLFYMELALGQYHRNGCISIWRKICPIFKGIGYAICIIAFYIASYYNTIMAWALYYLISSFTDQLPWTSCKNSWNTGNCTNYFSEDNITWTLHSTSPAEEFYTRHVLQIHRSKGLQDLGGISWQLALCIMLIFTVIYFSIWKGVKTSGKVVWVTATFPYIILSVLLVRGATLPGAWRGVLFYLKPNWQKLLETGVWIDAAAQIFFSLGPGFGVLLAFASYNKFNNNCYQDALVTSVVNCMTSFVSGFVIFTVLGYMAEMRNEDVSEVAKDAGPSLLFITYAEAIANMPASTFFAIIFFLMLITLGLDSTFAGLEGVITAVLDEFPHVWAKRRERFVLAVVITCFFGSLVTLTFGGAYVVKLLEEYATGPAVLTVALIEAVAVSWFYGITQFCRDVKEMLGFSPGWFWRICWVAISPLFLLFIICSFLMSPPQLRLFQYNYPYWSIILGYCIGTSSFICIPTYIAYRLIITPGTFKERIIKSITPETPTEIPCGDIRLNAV
Monoamine transporters; serotonin & dopamine (Homo sapiens), sequence (Q01959 whole entry, looked up): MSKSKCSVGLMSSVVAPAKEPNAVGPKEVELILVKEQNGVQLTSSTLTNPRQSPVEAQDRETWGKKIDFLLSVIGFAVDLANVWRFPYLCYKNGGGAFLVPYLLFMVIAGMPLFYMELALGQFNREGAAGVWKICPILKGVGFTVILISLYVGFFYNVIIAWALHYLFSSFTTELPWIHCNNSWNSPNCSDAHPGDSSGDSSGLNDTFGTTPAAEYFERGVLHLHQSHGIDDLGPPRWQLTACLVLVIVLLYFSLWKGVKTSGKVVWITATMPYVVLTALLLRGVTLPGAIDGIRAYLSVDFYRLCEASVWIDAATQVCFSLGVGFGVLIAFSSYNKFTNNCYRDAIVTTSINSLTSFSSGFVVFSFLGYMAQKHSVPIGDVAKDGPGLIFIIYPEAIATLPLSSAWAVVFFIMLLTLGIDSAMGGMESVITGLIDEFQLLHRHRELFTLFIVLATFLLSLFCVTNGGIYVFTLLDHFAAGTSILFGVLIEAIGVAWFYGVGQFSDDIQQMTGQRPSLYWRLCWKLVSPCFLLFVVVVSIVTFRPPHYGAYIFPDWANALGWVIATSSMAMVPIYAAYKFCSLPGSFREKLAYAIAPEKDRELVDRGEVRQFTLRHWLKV

The target in one assay is T1, Sodium-dependent serotonin transporter (Homo sapiens, UniProt P31645). The assay can be described thus: Inhibition of [3H]-citalopram binding to the serotonin transporter in rhesus (Macaca mulatta) or cynomolgus monkey (Macaca fascicularis) caudate-putamen. It counts as tissue-based, Cercopithecidae.
T1 sequence (P31645 whole entry): as the sequence (P31645 whole entry, looked up) above
Details: not given; call rule not given here
The method, boiled down: (§1)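 Caudate-putamen membranes homogenised in ice-cold 50 mM Tris·HCl (pH 7.4), spun at 38000g for 20 min, washed twice. Assay at 4 mg original wet tissue/mL with 1 nM [3H]citalopram in 50 mM Tris·HCl pH 7.4 plus 100 mM NaCl. Incubated 2 h at 0-4 °C, then filtered on polyethyleneimine-soaked GF/B and counted by scintillation. Nonspecific binding defined with 10 µM fluoxetine. IC50 by EBDA; triplicates, 2-3 brains.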
As usually defined, the IC50 is the concentration that inhibits the measured activity by half. `COC(=O)[C@@H]1C2CC[C@H](C[C@@H]1c1ccccc1)N2C.Cl`: the half-maximal inhibitory concentration (IC50) entry is “Not Active”.

The next assay concerns the target Monoamine transporters; serotonin & dopamine (Homo sapiens) (UniProt P31645+Q01959). The assay is described as follows: SERT/DAT ratio of the compound. It counts as protein assay.
Details: not given
`COC(=O)C1=C(c2ccc(F)cc2)CC2C[C@@H](O)C1N2C` (some centres not stated): the Ratio is 1. Same read-out and setting: the result for `COC(=O)C1=C(c2ccc3ccccc3c2)CC2[C@@H](O)CC1N2C` (some centres not stated) reads 1; that for `COC(=O)C1=C(c2ccc(F)cc2)CC2[C@@H](O)CC1N2C` (some centres not stated), 1.

Consider `COC(=O)C1=C(c2ccc3ccccc3c2)CC2C[C@@H](O)C1N2C` (some centres not stated), for which the Ratio was found to be 15. Take `COC(=O)C1=C(c2ccc(Cl)c(Cl)c2)CC2[C@@H](O)CC1N2C` (some centres not stated): the Ratio turned out to be 60. For `COC(=O)C1=C(c2ccc(Cl)c(Cl)c2)CC2C[C@H](O)[C@H]1N2C`, the Ratio came out at 6. As to `COC(=O)[C@@H]1C(c2ccc(Cl)c(Cl)c2)C[C@H]2C[C@@H](O)C1N2C` (some centres not stated), the Ratio was 1610. On the same count and under the same terms, the result for `COC(=O)C1=C(c2ccc(Cl)c(Cl)c2)CC2C[C@@H](O)C1N2C` (some centres not stated) reads above 300. On the same count and under the same terms, as for `COC(=O)C1=C(c2ccccc2)CC2CCC1N2C` (configuration not stated), the figure is 11; as for `COC(=O)C1=C(c2ccccc2)CC2C[C@@H](O)C1N2C` (some centres not stated), 1.

Turning to `COC(=O)C1=C(c2ccccc2)CC2[C@@H](O)CC1N2C` (some centres not stated), the Ratio was 1. In the case of `COC(=O)C1C(c2ccc(Cl)c(Cl)c2)C[C@H]2C[C@@H](O)C1N2C` (some centres not stated), the Ratio came out at 50. Same read-out and setting: the result for `COC(=O)C1=C(c2ccc(Cl)c(Cl)c2)CC2CCC1N2C` (configuration not stated) reads 747; that for `COC(=O)C1=C(c2ccc(F)cc2)CC2CCC1N2C` (configuration not stated), 20.

As for `COC(=O)C1=C(c2ccc3ccccc3c2)CC2CCC1N2C` (configuration not stated), the Ratio came to 37. The same measure, in the same setting: as for `COC(=O)C1C(c2ccc(Cl)c(Cl)c2)CC2CCC1N2C` (stereo in doubt; 13a), the figure is 2; as for `COC(=O)C1C(c2ccc3ccccc3c2)CC2CCC1N2C` (stereo in doubt; 13b), 5. On the same count and under the same terms, the result for `COC(=O)C1C(c2ccc(Cl)c(Cl)c2)CC2[C@@H](O)CC1N2C` (stereo in doubt; 14a) [listing 1 of 2 here] reads 55. For the compound `COC(=O)C1C(c2ccc3ccccc3c2)CC2[C@@H](O)CC1N2C` (stereo in doubt; 14b) [listing 1 of 2 here], the Ratio came out at 4. Same read-out and setting: the result for `COC(=O)C1C(c2ccc(F)cc2)CC2[C@@H](O)CC1N2C` (stereo in doubt; 14c) [listing 1 of 2 here] reads above 42. On the same count and under the same terms, as for `COC(=O)C1C(c2ccccc2)CC2[C@@H](O)CC1N2C` (stereo in doubt; 14d) [listing 1 of 2 here], the figure is 14; as for `COC(=O)C1C(c2ccc(Cl)c(Cl)c2)CC2C[C@@H](O)C1N2C` (stereo in doubt; 15a) [listing 1 of 2 here], 20; as for `COC(=O)C1C(c2ccc3ccccc3c2)CC2C[C@@H](O)C1N2C` (stereo in doubt; 15b) [listing 1 of 2 here], 4.

On to `COC(=O)C1C(c2ccc(F)cc2)CC2C[C@@H](O)C1N2C` (stereo in doubt; 15c) [listing 1 of 2 here], for which the Ratio is above 80. The same measure, in the same setting: the result for `COC(=O)C1C(c2ccccc2)CC2C[C@@H](O)C1N2C` (stereo in doubt; 15d) [listing 1 of 2 here] reads above 43; that for `COC(=O)C1C(c2ccc(Cl)c(Cl)c2)CC2CCC1N2C` (stereo in doubt; 16a), 73; that for `COC(=O)C1C(c2ccc3ccccc3c2)CC2CCC1N2C` (stereo in doubt; 16b), 10. As for `COC(=O)C1C(c2ccc(Cl)c(Cl)c2)CC2[C@@H](O)CC1N2C` (stereo in doubt; 17a) [listing 1 of 2 here], the Ratio was determined as 238.

Take `COC(=O)C1C(c2ccc3ccccc3c2)CC2[C@@H](O)CC1N2C` (stereo in doubt; 17b) [listing 1 of 2 here]: the Ratio came to 6. The same measure, in the same setting: the result for `COC(=O)C1C(c2ccc(F)cc2)CC2[C@@H](O)CC1N2C` (stereo in doubt; 17c) [listing 1 of 2 here] reads 8.

As to `COC(=O)C1C(c2ccccc2)CC2[C@@H](O)CC1N2C` (stereo in doubt; 17d) [listing 1 of 2 here], the Ratio was above 3. The same measure, in the same setting: the result for `COC(=O)C1C(c2ccc(Cl)c(Cl)c2)CC2C[C@@H](O)C1N2C` (stereo in doubt; 18a) [listing 1 of 2 here] reads 1170; that for `COC(=O)C1C(c2ccc3ccccc3c2)CC2C[C@@H](O)C1N2C` (stereo in doubt; 18b) [listing 1 of 2 here], 34; that for `COC(=O)C1C(c2ccc(F)cc2)CC2C[C@@H](O)C1N2C` (stereo in doubt; 18c) [listing 1 of 2 here], above 120.

On to `COC(=O)C1C(c2ccccc2)CC2C[C@@H](O)C1N2C` (stereo in doubt; 18d) [listing 1 of 2 here], for which the Ratio is above 190. Same read-out and setting: as for `COC(=O)[C@H]1C(c2ccc(Cl)c(Cl)c2)CC2C[C@@H](O)[C@H]1N2C` (stereo in doubt; (1R)-15a) [listing 1 of 2 here], the figure is 0.05; as for `COC(=O)[C@H]1C(c2ccc(Cl)c(Cl)c2)CC2C[C@@H](O)[C@H]1N2C` (stereo in doubt; (1R)-18a) [listing 1 of 2 here], 11.

Another assay concerns the target T1, Sodium-dependent serotonin transporter. The assay can be described thus: Inhibition of [3H]citalopram binding to the serotonin transporter in rhesus (Macaca mulatta) or cynomolgus monkey (Macaca fascicularis) caudate-putamen. It counts as tissue-based, Cercopithecidae. To be noted: target entry is the homologue from another species. The method, boiled down: as §1
In turn, `COC(=O)[C@H]1C2C(=O)CC(C[C@H]1c1ccc(Cl)c(Cl)c1)N2C` (some centres not stated) displayed an IC50 of 7040 nM. The same measure, in the same setting: as for `COC(=O)C1=C(c2ccc(F)cc2)CC2C[C@@H](O)C1N2C` (some centres not stated), the figure is above 10000 nM; as for `COC(=O)C1C(OC(c2ccc(F)cc2)c2ccc(F)cc2)CC2C[C@@H](O)C1N2C` (some centres not stated), 9560 nM. The same measure, in the same setting: as for `COC(=O)C1=C(c2ccc3ccccc3c2)CC2[C@@H](O)CC1N2C` (some centres not stated), the figure is 260 nM; as for `COC(=O)C1=C(c2ccc(F)cc2)CC2[C@@H](O)CC1N2C` (some centres not stated), above 20000 nM. Take `COC(=O)C1=C(c2ccc3ccccc3c2)CC2C[C@@H](O)C1N2C` (some centres not stated): the IC50 is 677 nM. The same measure, in the same setting: the result for `COC(=O)C1=C(c2ccc(Cl)c(Cl)c2)CC2[C@@H](O)CC1N2C` (some centres not stated) reads 3320 nM; that for `COC(=O)C1=C(c2ccc(Cl)c(Cl)c2)CC2C[C@H](O)[C@H]1N2C`, 1590 nM. Still for that read-out and setting: the result for `COC(=O)[C@@H]1C(c2ccc(Cl)c(Cl)c2)C[C@H]2C[C@@H](O)C1N2C` (some centres not stated) reads 1220 nM; that for `COC(=O)C1=C(c2ccc(Cl)c(Cl)c2)C[C@H]2C[C@@H](O)C1N2C`, 5370 nM.

Take `COC(=O)C1=C(c2ccc(Cl)c(Cl)c2)CC2C[C@@H](O)C1N2C` (some centres not stated): the IC50 was above 6000 nM. Still for that read-out and setting: as for `COC(=O)C1C(c2ccc(Cl)c(Cl)c2)CC2[C@H](O)CC1N2C` (some centres not stated), the figure is 10700 nM; as for `COC(=O)C1C(c2ccc(Cl)c(Cl)c2)CC2C[C@H](O)C1N2C` (some centres not stated), 991 nM; as for `COC(=O)C1=C(c2ccccc2)CC2CCC1N2C` (configuration not stated), 28600 nM. On to `COC(=O)C1=C(c2ccccc2)CC2C[C@@H](O)C1N2C` (some centres not stated), for which the IC50 is above 10000 nM. The same measure, in the same setting: the result for `COC(=O)C1=C(c2ccccc2)CC2[C@@H](O)CC1N2C` (some centres not stated) reads above 100000 nM; that for `COC(=O)C1C(OC(c2ccc(F)cc2)c2ccc(F)cc2)CC2[C@@H](O)CC1N2C` (some centres not stated), 4850 nM. Same read-out and setting: the result for `COC(=O)C1C(c2ccc(Cl)c(Cl)c2)C[C@H]2C[C@@H](O)C1N2C` (some centres not stated) reads 15 nM; that for `COC(=O)C1C(c2ccc(Cl)c(Cl)c2)CC2[C@@H](O)CC1N2C` (stereo in doubt; 14a) [listing 2 of 2 here], 166 nM. On the same count and under the same terms, as for `COC(=O)C1C(c2ccc3ccccc3c2)CC2[C@@H](O)CC1N2C` (stereo in doubt; 14b) [listing 2 of 2 here], the figure is 34.2 nM; as for `COC(=O)C1C(c2ccc(F)cc2)CC2[C@@H](O)CC1N2C` (stereo in doubt; 14c) [listing 2 of 2 here], above 20000 nM; as for `COC(=O)C1C(c2ccccc2)CC2[C@@H](O)CC1N2C` (stereo in doubt; 14d) [listing 2 of 2 here], 88000 nM. In the case of `COC(=O)C1C(c2ccc(Cl)c(Cl)c2)CC2C[C@@H](O)C1N2C` (stereo in doubt; 15a) [listing 2 of 2 here], the IC50 was determined as 27.7 nM.

Consider `COC(=O)C1C(c2ccc3ccccc3c2)CC2C[C@@H](O)C1N2C` (stereo in doubt; 15b) [listing 2 of 2 here], for which the half-inhibitory concentration (IC50) is 5.57 nM. On the same count and under the same terms, as for `COC(=O)C1C(c2ccc(F)cc2)CC2C[C@@H](O)C1N2C` (stereo in doubt; 15c) [listing 2 of 2 here], the figure is above 10000 nM.

The compound `COC(=O)C1C(c2ccccc2)CC2C[C@@H](O)C1N2C` (stereo in doubt; 15d) [listing 2 of 2 here] showed an IC50 above 10000 nM. On to `COC(=O)[C@H]1[C@@H](c2ccc(F)cc2)C[C@H]2CC[C@H]1N2C` (stereo in doubt; 16c), for which the concentration for half-maximal inhibition (IC50) worked out at 1130 nM. `COC(=O)C1C(c2ccc(Cl)c(Cl)c2)CC2[C@@H](O)CC1N2C` (stereo in doubt; 17a) [listing 2 of 2 here] returned an IC50 of 1450 nM.

In the case of `COC(=O)C1C(c2ccc3ccccc3c2)CC2[C@@H](O)CC1N2C` (stereo in doubt; 17b) [listing 2 of 2 here], the IC50 amounted to 180 nM. With `COC(=O)C1C(c2ccc(F)cc2)CC2[C@@H](O)CC1N2C` (stereo in doubt; 17c) [listing 2 of 2 here], the IC50 is 5820 nM. The same measure, in the same setting: the result for `COC(=O)C1C(c2ccccc2)CC2[C@@H](O)CC1N2C` (stereo in doubt; 17d) [listing 2 of 2 here] reads above 10000 nM. On the same count and under the same terms, the result for `COC(=O)C1C(c2ccc(Cl)c(Cl)c2)CC2C[C@@H](O)C1N2C` (stereo in doubt; 18a) [listing 2 of 2 here] reads 1390 nM; that for `COC(=O)C1C(c2ccc3ccccc3c2)CC2C[C@@H](O)C1N2C` (stereo in doubt; 18b) [listing 2 of 2 here], 94 nM; that for `COC(=O)C1C(c2ccc(F)cc2)CC2C[C@@H](O)C1N2C` (stereo in doubt; 18c) [listing 2 of 2 here], above 20000 nM. Same read-out and setting: the result for `COC(=O)C1C(c2ccccc2)CC2C[C@@H](O)C1N2C` (stereo in doubt; 18d) [listing 2 of 2 here] reads above 100000 nM; that for `COC(=O)C1C(c2ccc(Cl)c(Cl)c2)CC2C[C@@H](O)C1N2C` (stereo in doubt; 33), 533 nM.

In turn, `COC(=O)C1C(c2ccccc2)CC2[C@@H](O)CC1N2C` (stereo in doubt; 34) showed an IC50 above 20000 nM. Compound `COC(=O)[C@H]1C(c2ccc(Cl)c(Cl)c2)CC2C[C@@H](O)[C@H]1N2C` (stereo in doubt; (1R)-15a) [listing 2 of 2 here] had an IC50 of 139 nM. Still for that read-out and setting: as for `COC(=O)[C@H]1C(c2ccc(Cl)c(Cl)c2)CC2C[C@@H](O)[C@H]1N2C` (stereo in doubt; (1R)-18a) [listing 2 of 2 here], the figure is 5300 nM.

(Values after ChEMBL document CHEMBL1134553 (J Med Chem, 2001).)
